Laboratory results taken from ChEMBL document CHEMBL4680373, “Evaluation of 5-(Trifluoromethyl)-1,2,4-oxadiazole-Based Class IIa HDAC Inhibitors for Huntington's Disease” (ACS Med Chem Lett, 2021).

What was measured:
Histone deacetylase 2 = Histone deacetylase 2 (Homo sapiens, UniProt Q92769); assay: Inhibition of HDAC2 (unknown origin) using Ac-Arg-Gly-Lys(Ac) as substrate by fluorogenic assay
[1] = Toxicity in CBAxC57BL/6J mouse assessed as effect on stereotypy at 10 to 100 mg/kg, po bid for 14.5 days; type: organism-based; conditions: in vivo, 348 h, dose 10-100 mg/kg, time 14.5 day
In short: (§1)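 R6/2 HD mice and wild-type littermates, male and female, were dosed orally b.i.d. at 10, 30 or 100 mg/kg or with vehicle for 14.5 days. Vehicle was 10% (w/v) hydroxypropyl-β-cyclodextrin in 50 mM citrate buffer. Body weight, body temperature, passive observations and active manipulation scores were recorded. Blood and brain were collected 2 h after the final dose.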

[2] = In vivo inhibition of Class 2B HDAC in C57BL/6J mouse brain assessed as increase in tubulin acetylation administered orally via gavage measured after 2 hrs by western blot analysis; type: organism-based; conditions: po, dose 10-100 mg/kg
In short: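 Brain samples were taken 2 h after single oral gavage doses (10, 30, 100 mg/kg). Western blots probed H3, H4 and tubulin acetylation, each normalized to its own total-protein band. Comparison was against samples taken 5 min after a 10 mg/kg dose.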

[3] = In vivo inhibition of Class 1/2B HDAC in C57BL/6J mouse brain assessed as increase in global pan-acetylation at 10 mg/kg, po administered via gavage measured after 2 hrs by dot blot technique; type: organism-based
In short: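 Mice received single oral gavage doses of 10, 30 or 100 mg/kg, and brains were sampled from 0.25 to 12 h. Brain compound levels were measured by LC-MS/MS. Dot blots read H4K12 acetylation normalized to histone H4, or pan-acetyl-lysine normalized to tubulin.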

[4] = In vivo inhibition of Class 1/2B HDAC in CBAxC57BL/6J mouse brain assessed as increase in global pan-acetylation at >=10 mg/kg, po bid for 14.5 days by dot blot technique; type: organism-based; conditions: 348 h, time 14.5 day
In short: (§2)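 R6/2 and wild-type littermate mice of both sexes were dosed orally b.i.d. for 14.5 days with 10, 30 or 100 mg/kg or vehicle (10% w/v hydroxypropyl-β-cyclodextrin in 50 mM citrate buffer). Half-brains were collected 2 h after the last dose. Dot blots measured global and H4K12 acetylation; Western blots measured H3, H4 and tubulin acetylation. Genotypes were pooled.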

[5] = In vivo inhibition of Class 1 HDAC in CBAxC57BL/6J mouse brain assessed as increase in histone H4 acetylation at 30 to 100 mg/kg, po bid for 14.5 days by western blot analysis; type: organism-based; conditions: 348 h, dose 30-100 mg/kg, time 14.5 day; in short: as §2
[6] = Tmax in C57BL/6J mouse blood at 11.5 mg/kg, po administered via gavage by LC-MS/MS analysis; type: ADME, organism-based
Cytochrome P450 2C8 = Cytochrome P450 2C8 (Homo sapiens, UniProt P10632); assay: Inhibition of CYP2C8 in human liver microsomes using amodiaquine as substrate incubated for 15 mins by LC-MS/MS analysis; type: ADME
[7] = Inhibition of Class 2A HDAC in human HEK293 cells using Boc-Lys(TFA) as substrate by fluorogenic assay; type: cell-based
[8] = biological target: Muscarinic acetylcholine receptor M4 (Homo sapiens, UniProt P08173); assay: Displacement of [3H]4-DAMP from human recombinant M4 receptor incubated for 1 hr by radiometric scintillation counting analysis
Cytochrome P450 2C9 = Cytochrome P450 2C9 (Homo sapiens, UniProt P11712); assay: Inhibition of CYP2C9 in human liver microsomes using diclofenac as substrate incubated for 15 mins by LC-MS/MS analysis; type: ADME
[9] = Toxicity in CBAxC57BL/6J mouse assessed as effect on shivering at 10 to 100 mg/kg, po bid for 14.5 days; type: organism-based; conditions: in vivo, 348 h, dose 10-100 mg/kg, time 14.5 day; in short: as §1
[10] = Toxicity in CBAxC57BL/6J mouse assessed as effect on shallow respiration at 10 to 100 mg/kg, po bid for 14.5 days; type: organism-based; conditions: in vivo, 348 h, dose 10-100 mg/kg, time 14.5 day; in short: as §1
[11] = Oral bioavailability in C57BL/6J mouse at 11.5 mg/kg administered via gavage by LC-MS/MS analysis; type: ADME, organism-based; conditions: in vivo
In short: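 Fed male C57Bl/6 mice dosed once intravenously at 3.3 mg/kg and by oral gavage at 11.5 mg/kg. Compound levels were quantified to derive PK parameters.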

Cytochrome P450 1A2 = Cytochrome P450 1A2 (Homo sapiens, UniProt P05177); assay: Inhibition of CYP1A2 in human liver microsomes using phenacetin as substrate incubated for 30 mins by LC-MS/MS analysis; type: ADME
Histone deacetylase 8 = biological target: T1, Histone deacetylase 8 (Homo sapiens, UniProt Q9BY41); assay: Inhibition of HDAC8 (unknown origin) using Boc-Lys(TFA) as substrate by fluorogenic assay
T1 sequence (Q9BY41 whole entry): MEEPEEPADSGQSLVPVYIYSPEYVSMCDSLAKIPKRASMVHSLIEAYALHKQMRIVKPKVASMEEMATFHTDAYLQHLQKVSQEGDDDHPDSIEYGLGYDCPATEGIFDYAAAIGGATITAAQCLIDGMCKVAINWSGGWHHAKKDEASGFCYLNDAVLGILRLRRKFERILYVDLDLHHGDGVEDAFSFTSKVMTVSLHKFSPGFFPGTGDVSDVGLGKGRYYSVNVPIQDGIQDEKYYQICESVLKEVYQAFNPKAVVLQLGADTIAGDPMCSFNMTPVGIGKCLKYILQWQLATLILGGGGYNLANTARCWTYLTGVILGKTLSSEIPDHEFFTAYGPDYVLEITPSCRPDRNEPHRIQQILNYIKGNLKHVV
In short: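 Biochemical HDAC isoform assay with the artificial fluorogenic substrate Boc-Lys-(TFA)-AMC, which is specific to class IIa enzymes and HDAC8. IC50 taken as the geometric mean of three experiments.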

Cytochrome P450 3A4 = Cytochrome P450 3A4 (Homo sapiens, UniProt P08684); assay: Inhibition of CYP3A4 in human liver microsomes using testosterone as substrate incubated for 30 mins by LC-MS/MS analysis; type: ADME
[12] = Unbound fraction in mouse brain; type: ADME, tissue-based
In short: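 Unbound fraction measured in mouse brain homogenate.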

[13] = biological target: Muscarinic acetylcholine receptor M2 (Homo sapiens, UniProt P08172); assay: Displacement of [3H]AF-DX384 from human recombinant M2 receptor incubated for 1 hr by radiometric scintillation counting analysis
[14] = Toxicity in CBAxC57BL/6J mouse assessed as effect on ataxia at 10 to 100 mg/kg, po bid for 14.5 days; type: organism-based; conditions: in vivo, 348 h, dose 10-100 mg/kg, time 14.5 day; in short: as §1
[15] = Time during which drug concentration exceeds the IC50 for inhibition of human Class 2A HDAC in C57BL/6J mouse brain at 100 mg/kg, po administered via gavage by LC-MS/MS analysis; type: organism-based; conditions: in vivo
In short: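 Single oral gavage doses of 10, 30 or 100 mg/kg were given to C57/BL6 mice. Brain and blood were sampled from 0.25 to 12 h and compound measured by LC-MS/MS. The time that total brain exposure stayed above the class IIa cellular IC50 was then estimated.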

[16] = Tmax in C57BL/6J mouse brain at 11.5 mg/kg, po administered via gavage by LC-MS/MS analysis; type: ADME, organism-based

Sequence of Muscarinic acetylcholine receptor M2 (P08172 whole entry): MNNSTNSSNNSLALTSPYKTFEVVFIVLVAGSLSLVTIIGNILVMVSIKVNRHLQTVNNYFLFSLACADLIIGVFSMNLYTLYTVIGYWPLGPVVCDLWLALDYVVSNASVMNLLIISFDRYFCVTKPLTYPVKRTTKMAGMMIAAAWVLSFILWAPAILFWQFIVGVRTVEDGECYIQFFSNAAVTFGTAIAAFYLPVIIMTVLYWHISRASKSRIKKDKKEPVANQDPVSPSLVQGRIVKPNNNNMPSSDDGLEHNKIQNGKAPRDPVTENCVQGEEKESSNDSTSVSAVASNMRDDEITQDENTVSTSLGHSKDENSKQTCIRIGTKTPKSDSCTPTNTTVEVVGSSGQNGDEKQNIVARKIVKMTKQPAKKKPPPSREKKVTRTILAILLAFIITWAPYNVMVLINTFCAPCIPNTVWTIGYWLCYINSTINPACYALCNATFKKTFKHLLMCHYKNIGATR
Sequence of Cytochrome P450 2C8 (P10632 whole entry): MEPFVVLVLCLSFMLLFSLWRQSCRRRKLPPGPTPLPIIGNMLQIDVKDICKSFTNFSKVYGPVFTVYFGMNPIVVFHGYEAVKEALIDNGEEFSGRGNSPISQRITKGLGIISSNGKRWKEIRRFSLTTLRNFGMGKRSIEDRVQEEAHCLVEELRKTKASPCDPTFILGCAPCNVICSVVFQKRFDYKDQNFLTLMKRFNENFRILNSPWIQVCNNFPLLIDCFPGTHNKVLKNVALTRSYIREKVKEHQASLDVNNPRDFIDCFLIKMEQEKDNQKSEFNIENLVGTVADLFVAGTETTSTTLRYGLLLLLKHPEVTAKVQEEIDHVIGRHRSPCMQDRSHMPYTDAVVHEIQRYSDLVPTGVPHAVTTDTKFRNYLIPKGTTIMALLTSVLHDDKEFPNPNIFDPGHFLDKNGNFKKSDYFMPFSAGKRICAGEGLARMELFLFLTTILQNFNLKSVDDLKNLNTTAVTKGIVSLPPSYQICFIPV
Sequence of Cytochrome P450 3A4 (P08684 whole entry): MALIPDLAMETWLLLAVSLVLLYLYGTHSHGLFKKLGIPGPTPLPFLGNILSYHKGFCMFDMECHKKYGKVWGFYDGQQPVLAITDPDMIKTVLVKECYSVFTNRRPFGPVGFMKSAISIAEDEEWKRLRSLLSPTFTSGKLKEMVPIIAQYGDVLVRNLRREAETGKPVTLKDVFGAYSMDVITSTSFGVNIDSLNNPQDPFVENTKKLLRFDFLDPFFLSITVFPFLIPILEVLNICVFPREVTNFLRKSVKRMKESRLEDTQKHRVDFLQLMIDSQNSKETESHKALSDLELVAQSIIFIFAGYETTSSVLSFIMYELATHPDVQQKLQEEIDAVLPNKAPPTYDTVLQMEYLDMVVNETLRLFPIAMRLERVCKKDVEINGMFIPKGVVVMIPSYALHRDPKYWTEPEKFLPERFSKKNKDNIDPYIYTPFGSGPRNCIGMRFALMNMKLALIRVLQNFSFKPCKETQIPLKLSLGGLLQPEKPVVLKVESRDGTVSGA
Sequence of Histone deacetylase 2 (Q92769 whole entry): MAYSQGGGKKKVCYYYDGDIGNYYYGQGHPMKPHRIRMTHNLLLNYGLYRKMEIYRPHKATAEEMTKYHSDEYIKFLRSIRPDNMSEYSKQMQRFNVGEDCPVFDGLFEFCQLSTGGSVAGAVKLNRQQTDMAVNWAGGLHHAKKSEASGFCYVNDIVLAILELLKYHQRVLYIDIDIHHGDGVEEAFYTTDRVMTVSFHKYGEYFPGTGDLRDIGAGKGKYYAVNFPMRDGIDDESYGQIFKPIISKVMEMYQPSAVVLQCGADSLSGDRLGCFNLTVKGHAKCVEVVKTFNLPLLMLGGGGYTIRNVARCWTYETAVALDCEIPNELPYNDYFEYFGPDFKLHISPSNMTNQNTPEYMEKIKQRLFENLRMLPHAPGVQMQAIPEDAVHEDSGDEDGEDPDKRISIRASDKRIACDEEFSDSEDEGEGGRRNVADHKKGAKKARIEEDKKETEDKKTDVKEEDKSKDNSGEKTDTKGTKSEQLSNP
Sequence of Cytochrome P450 1A2 (P05177 whole entry): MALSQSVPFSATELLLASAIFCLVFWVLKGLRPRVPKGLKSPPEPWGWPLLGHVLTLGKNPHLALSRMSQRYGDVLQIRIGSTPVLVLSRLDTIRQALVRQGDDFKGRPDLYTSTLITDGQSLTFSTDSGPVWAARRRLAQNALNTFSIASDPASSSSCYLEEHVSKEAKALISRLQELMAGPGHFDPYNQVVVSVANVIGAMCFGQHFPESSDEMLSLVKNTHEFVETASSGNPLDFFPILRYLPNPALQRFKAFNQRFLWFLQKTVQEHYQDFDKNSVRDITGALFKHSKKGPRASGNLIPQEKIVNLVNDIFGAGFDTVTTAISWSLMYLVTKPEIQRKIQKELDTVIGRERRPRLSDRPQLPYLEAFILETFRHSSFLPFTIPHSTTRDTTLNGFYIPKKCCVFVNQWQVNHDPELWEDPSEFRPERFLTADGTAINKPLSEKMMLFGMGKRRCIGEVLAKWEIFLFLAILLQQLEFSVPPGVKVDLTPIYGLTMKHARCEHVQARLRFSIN
Sequence of Muscarinic acetylcholine receptor M4 (P08173 whole entry): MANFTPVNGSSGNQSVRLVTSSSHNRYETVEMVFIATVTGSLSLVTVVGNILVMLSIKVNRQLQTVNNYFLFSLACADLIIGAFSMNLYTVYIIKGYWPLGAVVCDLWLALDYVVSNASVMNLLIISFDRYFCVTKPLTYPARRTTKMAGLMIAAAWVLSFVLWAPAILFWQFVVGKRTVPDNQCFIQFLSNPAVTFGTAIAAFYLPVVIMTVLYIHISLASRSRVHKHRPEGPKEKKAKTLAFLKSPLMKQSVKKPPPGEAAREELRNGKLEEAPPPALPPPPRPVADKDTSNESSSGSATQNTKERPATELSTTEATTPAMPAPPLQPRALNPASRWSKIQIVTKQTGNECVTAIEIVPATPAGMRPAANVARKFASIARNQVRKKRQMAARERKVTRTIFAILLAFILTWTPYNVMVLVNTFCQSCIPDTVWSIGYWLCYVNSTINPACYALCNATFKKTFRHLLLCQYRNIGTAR
Sequence of Cytochrome P450 2C9 (P11712 whole entry): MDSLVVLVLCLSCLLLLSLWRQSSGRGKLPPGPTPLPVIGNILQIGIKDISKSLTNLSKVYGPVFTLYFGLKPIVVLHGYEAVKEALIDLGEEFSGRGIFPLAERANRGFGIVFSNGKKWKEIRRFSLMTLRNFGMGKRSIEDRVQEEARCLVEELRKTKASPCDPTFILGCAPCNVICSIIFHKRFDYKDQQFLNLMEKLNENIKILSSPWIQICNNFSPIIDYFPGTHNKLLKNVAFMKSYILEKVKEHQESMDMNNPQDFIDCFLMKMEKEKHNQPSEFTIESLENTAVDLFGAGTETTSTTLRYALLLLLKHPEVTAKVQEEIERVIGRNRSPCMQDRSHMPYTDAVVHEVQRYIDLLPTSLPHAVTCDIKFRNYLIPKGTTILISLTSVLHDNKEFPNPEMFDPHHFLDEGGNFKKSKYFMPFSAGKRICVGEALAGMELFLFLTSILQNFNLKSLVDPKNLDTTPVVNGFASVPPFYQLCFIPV

C[C@H](CN1CCC[C@@H]1C)NC(=O)c1ccc(-c2noc(C(F)(F)F)n2)cc1
IC50 (Histone deacetylase 2): 27 µM
Activity [1]: Non-Toxic
Activity [2]: Toxic
Activity [3]: Toxic
Activity [4]: Toxic
Activity [5]: Toxic
Tmax [6]: 30 min
IC50 (Cytochrome P450 2C8): > 50 µM
IC50 [7]: 0.01 µM
Kd [8]: > 5 µM
IC50 (Cytochrome P450 2C9): > 50 µM
Activity [9]: Non-Toxic
Activity [10]: Non-Toxic
bioavailability [11]: 100%
IC50 (Cytochrome P450 1A2): > 50 µM
IC50 (Histone deacetylase 8): 2 µM
IC50 (Cytochrome P450 3A4): > 50 µM
fraction unbound [12]: 0.17
Kd [13]: > 5 µM
Activity [14]: Non-Toxic
T>IC50 [15]: 14 h
Tmax [16]: 30 min
